Measured values published in ChEMBL document CHEMBL5335820, “Novel quinolinepiperazinyl-aryltetrazoles targeting the blood stage of Plasmodium falciparum” (RSC Med Chem, 2024).

How the values were obtained:
[1] = test system: Plasmodium berghei; assay: Antimalarial activity against Plasmodium berghei ANKA infected in mouse model of malaria assessed as reduction in parasite infection by measuring median survival at 100 mg/kg, po; assay type: functional
[2] = Selectivity index, ratio of CC50 for human HEK293 cells to IC50 of chloroquine resistant Plasmodium falciparum INDO infected in human erythrocytes; assay type: toxicity, cell-based; details: read-out: Ratio CC50/IC50
Summary of the method: (§1)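 Selectivity index = CC50 / PfINDO IC50. CC50 came from MTT assays: 10^4 HEK293 or HUH7 cells per well, seeded overnight and exposed to 0–100 μM for 24 h, then MTT for 4 h at 37 °C with formazan dissolved in DMSO and read at A570. Controls were 0.8% DMSO (full growth) and 10% DMSO (zero growth).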

[3] = Cytotoxicity against human HEK293 cells assessed as reduction in cell viability incubated for 24 hrs by MTT assay; assay type: toxicity, cell-based
[4] = test system: Plasmodium falciparum; assay: Antiplasmodial activity against chloroquine sensitive Plasmodium falciparum 3D7 infected in human erythrocytes assessed as inhibition of parasite growth incubated for 72 hrs by SYBR green I staining based fluorescence plate reader analysis; assay type: functional, organism-based; details: 3D7, Erythrocyte
Summary of the method: (§2)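 Pf3D7 or PfINDO was cultured in O+ human erythrocytes at 37 °C under 5% O2/5% CO2/90% N2 and ring-synchronised with 5% sorbitol. Cultures were exposed to 0–100 μM in triplicate for 72 h, with final DMSO 0.4%. After SYBR Green I lysis buffer (1 h, dark, 37 °C), fluorescence was read at 485/530 nm. Chloroquine-well counts were subtracted as background, and IC50 was obtained by non-linear regression.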

[5] = test system: Plasmodium falciparum; assay: Antiplasmodial activity against chloroquine resistant Plasmodium falciparum INDO infected in human erythrocytes assessed as inhibition of parasite growth incubated for 72 hrs by SYBR green I staining based fluorescence plate reader analysis; assay type: functional, organism-based; details: Erythrocyte; summary of the method: as §2
[6] = Resistance index, ratio of IC50 of chloroquine resistant Plasmodium falciparum INDO to chloroquine sensitive Plasmodium falciparum 3D7; assay type: functional
Summary of the method: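 Resistance index = IC50 against PfINDO / IC50 against Pf3D7. Both IC50s came from 72 h SYBR Green I assays.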

[7] = test system: Plasmodium falciparum; assay: Antiplasmodial activity against chloroquine resistant Plasmodium falciparum INDO infected in human erythrocytes assessed as inhibition of parasite growth at 100 uM incubated for 72 hrs by SYBR green I staining based fluorescence plate reader analysis relative to control; assay type: functional; details: Erythrocyte
Summary of the method: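 Single-concentration screen at 100 μM against PfINDO, triplicate wells, 72 h. Final DMSO was 0.4%. Growth was read by SYBR Green I lysis (excitation 485, emission 530 nm) and expressed relative to untreated culture, taken as 100% growth.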

[8] = Selectivity index, ratio of CC50 for human Huh-7 cells to IC50 for antiplasmodial activity against chloroquine resistant Plasmodium falciparum INDO infected in human erythrocytes; assay type: toxicity, cell-based; details: read-out: Ratio CC50/IC50; summary of the method: as §1
[9] = Cytotoxicity against human Huh-7 cells assessed as reduction in cell viability incubated for 24 hrs by MTT assay; assay type: toxicity, cell-based
[10] = test system: Plasmodium falciparum; assay: Antiplasmodial activity against chloroquine sensitive Plasmodium falciparum 3D7 infected in human erythrocytes assessed as inhibition of parasite growth at 100 uM incubated for 72 hrs by SYBR green I staining based fluorescence plate reader analysis relative to control; assay type: functional; details: 3D7, Erythrocyte
Summary of the method: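 Pf3D7 grown in O+ human erythrocytes at 4% haematocrit, Albumax (0.05%)-RPMI, 37 °C, 5% O2/5% CO2/90% N2, sorbitol-synchronised at ring stage. Single-point screen at 100 μM, final DMSO 0.4%, triplicate wells, 72 h. Read-out by SYBR Green I lysis buffer (Tris pH 7.5, EDTA, saponin, Triton X-100), 1 h dark at 37 °C, ex 485/em 530 nm. Growth expressed relative to untreated culture.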

[11] = test system: Plasmodium falciparum; assay: Antimalarial activity against chloroquine resistant early schizont Plasmodium falciparum INDO infected in human erythrocytes assessed as inhibition of parasite growth incubated for 12 hrs; assay type: functional, organism-based; details: Erythrocyte
Summary of the method: (§3)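 PfINDO cultures were staged at 0–6 h (rings), 18–22 h (trophozoites), 30–34 h (early schizonts) and 40–44 h (late schizonts) post-invasion. Each was exposed to varying concentrations for 12 h, washed free of compound by centrifugation, and grown 48 h in drug-free medium. IC50 came from growth curves, with untreated culture as 100% and chloroquine-treated culture as 0% growth.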

[12] = test system: Plasmodium falciparum; assay: Antimalarial activity against chloroquine resistant late schizont Plasmodium falciparum INDO infected in human erythrocytes assessed as inhibition of parasite growth incubated for 12 hrs; assay type: functional, organism-based; details: Erythrocyte; summary of the method: as §3
[13] = test system: Plasmodium falciparum; assay: Antimalarial activity against chloroquine resistant trophozoites-stage Plasmodium falciparum INDO infected in human erythrocytes assessed as inhibition of parasite growth incubated for 12 hrs; assay type: functional, organism-based; details: Erythrocyte; summary of the method: as §3
[14] = test system: Plasmodium falciparum; assay: Antiplasmodial activity against chloroquine resistant ring-stage Plasmodium falciparum INDO infected in human erythrocytes assessed as inhibition of parasite growth incubated for 12 hrs; assay type: functional, organism-based; details: Erythrocyte; summary of the method: as §3

SMILES | Survival [1] | selectivity ratio [2] | CC50 at 24 h [3] | IC50 [4] | IC50 [5] | Ratio IC50 [6] | inhibition at 100 µM [7] | selectivity ratio [8] | CC50 at 24 h [9] | inhibition at 100 µM [10] | IC50 [11] | IC50 [12] | IC50 [13] | IC50 [14]
CCN(CC)CCCC(C)Nc1ccnc2cc(Cl)ccc12 (configuration not stated) [CHLOROQUINE] | 28 days | – | – | – | – | – | – | – | – | – | – | – | – | –
CC(C)c1ccc(-c2nnn(CCCN3CCN(c4ccnc5cc(Cl)ccc45)CC3)n2)cc1 | – | 47.8 | > 400 µM | 3.12 µM | 8.37 µM | 2.69 | > 50% | > 47.8 | > 400 µM | > 50% | – | – | – | –
COc1cccc(-c2nnn(CCCN3CCN(c4ccnc5cc(Cl)ccc45)CC3)n2)c1 | – | 44.6 | 342 µM | 9.9 µM | 7.66 µM | 0.77 | > 50% | > 52.2 | > 400 µM | > 50% | – | – | – | –
Clc1ccc2c(N3CCN(CCCn4nnc(-c5cccc(Br)c5)n4)CC3)ccnc2c1 | – | 56.8 | > 400 µM | 3.84 µM | 7.05 µM | 1.83 | > 50% | > 56.8 | > 400 µM | > 50% | 8.24 µM | 4.62 µM | 7.31 µM | 8.67 µM
Clc1ccc(-c2nnn(CCCN3CCN(c4ccnc5cc(Cl)ccc45)CC3)n2)cc1 | – | 139 | > 400 µM | 1.11 µM | 2.87 µM | 2.58 | > 50% | > 139 | > 400 µM | > 50% | 3.93 µM | 7.64 µM | 12.2 µM | 4.07 µM
O=C(Cn1nnc(-c2ccc(Cl)cc2)n1)N1CCN(c2ccnc3cc(Cl)ccc23)CC1 | – | 28.7 | > 400 µM | 32.1 µM | 14 µM | 0.43 | > 50% | > 28.7 | > 400 µM | > 50% | – | – | – | –
COc1ccc(-c2nnn(CCCN3CCN(c4ccnc5cc(Cl)ccc45)CC3)n2)cc1OC | – | 67 | > 400 µM | 4.84 µM | 5.97 µM | 1.23 | > 50% | 21.7 | 129 µM | > 50% | – | – | – | –
O=C(Cn1nnc(-c2ccc([N+](=O)[O-])cc2)n1)N1CCN(c2ccnc3cc(Cl)ccc23)CC1 | – | 179 | > 400 µM | 1.65 µM | 2.24 µM | 1.36 | > 50% | > 179 | > 400 µM | > 50% | 5.46 µM | 6.29 µM | 4.72 µM | 10.3 µM
O=C(Cn1nnc(-c2cccc(Cl)c2)n1)N1CCN(c2ccnc3cc(Cl)ccc23)CC1 | – | 67.7 | > 400 µM | 12.6 µM | 5.91 µM | 0.47 | > 50% | > 67.7 | > 400 µM | > 50% | 15.9 µM | 24.8 µM | 5.39 µM | 19.6 µM
O=C(Cn1nnc(-c2ccc(F)cc2)n1)N1CCN(c2ccnc3cc(Cl)ccc23)CC1 | – | 32.2 | > 400 µM | 15.6 µM | 12.4 µM | 0.8 | > 50% | 1.95 | 24.2 µM | > 50% | – | – | – | –
CC(C)c1ccc(-c2nnn(CC(=O)N3CCN(c4ccnc5cc(Cl)ccc45)CC3)n2)cc1 | – | 60.1 | > 400 µM | 15.9 µM | 6.66 µM | 0.42 | > 50% | > 60.1 | > 400 µM | > 50% | 21.5 µM | 26.7 µM | 24.9 µM | 18.5 µM
O=C(Cn1nnc(-c2cccc(Br)c2)n1)N1CCN(c2ccnc3cc(Cl)ccc23)CC1 | – | 44.5 | > 400 µM | 10.5 µM | 8.99 µM | 0.86 | > 50% | > 44.5 | > 400 µM | > 50% | – | – | – | –
O=[N+]([O-])c1cccc(-c2nnn(CCCN3CCN(c4ccnc5cc(Cl)ccc45)CC3)n2)c1 | – | 24.7 | > 400 µM | 9.17 µM | 16.2 µM | 1.76 | > 50% | 4.45 | 72 µM | > 50% | – | – | – | –
Fc1ccc(-c2nnn(CCCN3CCN(c4ccnc5cc(Cl)ccc45)CC3)n2)cc1 | – | 99 | > 400 µM | 2.07 µM | 4.04 µM | 1.96 | > 50% | > 99 | > 400 µM | > 50% | 1.68 µM | 1.85 µM | 2.8 µM | 1.72 µM
O=C(Cn1nnc(-c2cccc(F)c2)n1)N1CCN(c2ccnc3cc(Cl)ccc23)CC1 | – | 47.3 | > 400 µM | 8.14 µM | 8.46 µM | 1.04 | > 50% | > 47.3 | > 400 µM | > 50% | – | – | – | –
Fc1cccc(-c2nnn(CCCN3CCN(c4ccnc5cc(Cl)ccc45)CC3)n2)c1 | – | 28.1 | > 400 µM | 22.9 µM | 14.2 µM | 0.62 | > 50% | > 28.1 | > 400 µM | > 50% | – | – | – | –
O=C(Cn1nnc(-c2ccc(Br)cc2)n1)N1CCN(c2ccnc3cc(Cl)ccc23)CC1 | – | 35.6 | > 400 µM | 17.5 µM | 11.2 µM | 0.64 | > 50% | > 35.6 | > 400 µM | > 50% | – | – | – | –
Cc1ccc(-c2nnn(CCCN3CCN(c4ccnc5cc(Cl)ccc45)CC3)n2)cc1 | – | 63 | > 400 µM | 8 µM | 6.35 µM | 0.79 | > 50% | 48.8 | 310 µM | > 50% | – | – | – | –
Clc1cccc(-c2nnn(CCCN3CCN(c4ccnc5cc(Cl)ccc45)CC3)n2)c1 | – | 20.1 | > 400 µM | 10.7 µM | 19.9 µM | 1.87 | > 50% | > 20.1 | > 400 µM | > 50% | – | – | – | –
